Measurements published in article PMC6675461 (Bioorganic & medicinal chemistry, 2009).
Counter-ions that a name gives are not always drawn. Like-named read-outs stand apart in the source and are kept apart here.

Columns and labels:
[1] = tested on: three melanoma cell lines (B16-F1, A375, WM-164); assay: SRB assay, average over melanoma cell lines and selectivity vs fibroblast; format: cell-based, human, mouse; details: for IC50: Fibroblast
[2] = tested on: four prostate cancer cell lines (DU 145, PC-3, LNCaP, PPC-1); assay: SRB assay, average over prostate cancer cell lines and selectivity vs RH7777; format: cell-based, human; details: for IC50: Homo sapiens, RH7777, read-out: Aver. (average IC50 of four prostate cells IC50s)
Outline: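 The control line was LPL receptor-negative RH7777 in DMEM/10% FBS. The prostate IC50s were averaged. Selectivity = IC50 in RH7777 divided by the average tumor-cell IC50.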

[3] = tested on: NCI-60 human tumor cell lines; assay: NCI-60 human tumor cell line anticancer drug screen; format: cell-based; details: read-out: GI50 range, all nine types of cancer cells
[4] = tested on: WM-164 cells; assay: SRB antiproliferative assay, WM-164 melanoma cells; format: cell-based, human; details: read-out: IC50 ± SEM WM-164
Outline: (§1)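 Melanoma lines (human A375, WM-164; mouse B16-F1) and human dermal fibroblasts were grown in DMEM with 5% FBS, 1% antibiotic/antimycotic and bovine insulin (5 μg/mL) at 37 °C, 5% CO2. Diastereomeric mixtures were applied over a wide concentration range for 48 h. Cells were then TCA-fixed (10%), washed, air-dried overnight and SRB-stained, with absorbance read at 560 nm. IC50 (50% growth inhibition versus untreated) was obtained by nonlinear regression.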

[5] = tested on: B16-F1 cells; assay: SRB antiproliferative assay, B16-F1 melanoma cells; format: cell-based, mouse; details: read-out: IC50 ± SEM B16-F1, 48 h, diastereomeric mixtures
Outline: as §1

[6] = tested on: A375 cells; assay: SRB antiproliferative assay, A375 melanoma cells; format: cell-based, human; details: read-out: IC50 ± SEM A375
Outline: as §1

[7] = tested on: Human dermal fibroblast cells; assay: SRB assay, fibroblast control cells; format: cell-based; details: read-out: IC50 ± SEM Fibroblast, 48 h, control cell line for melanoma
Outline: as §1

[8] = read-out: Aver. (average IC50 of three melanoma cells IC50s)
[9] = read-out: IC50 range over melanoma cell lines
[10] = SRB, 48 h, diastereomeric mixtures

Compound | IC50 [2] [nM] | IC50 [1, 8] [µM] | further results
CCCCCCCCCCCCCCCCCCNC(=O)[C@@H]1CSC(c2ccccc2)N1 (mixture of isomers) [Compound 1a, (2RS,4R)-2-Phenyl-thiazolidine-4-carboxylic acid octadecylamide] | 6900 | 11.6 | GI50 [3]: 0.12 to 10.9 µM
CCCCCCCCCCCCCCCCCCNC(=O)[C@@H]1CSC(c2cc(OC)c(OC)c(OC)c2)N1 (mixture of isomers) [Compound 3aa, (2RS,4R)-2-(3,4,5-Trimethoxy-phenyl)-thiazolidine-4-carboxylic acid octadecylamide] | – | – | fold more potent than 1a against prostate cancer cells ([2]; from average IC50): 2.4 fold
CCCCCCCCCCCCCCCCCCNC(=O)[C@@H]1CSC(c2ccc(OC)c(OC)c2)N1 (mixture of isomers) [Compound 3ba, (2RS,4R)-2-(3,4-Dimethoxy-phenyl)-thiazolidine-4-carboxylic acid octadecylamide] | 3200 | 8 | –
CCCCCCCCC/C=C/CCCCCCCNC(=O)[C@@H]1CSC(c2ccc(OC)c(OC)c2)N1 (mixture of isomers) [Compound 3bc, (2RS,4R)-2-(3,4-Dimethoxy-phenyl)-thiazolidine-4-carboxylic acid (E)-octadec-8-enylamide] | 1200 | – | –
CCCCCCCCCCCCCCCCNC(=O)[C@@H]1CSC(c2ccccc2OC)N1 (mixture of isomers) [Compound 3ca, (2RS,4R)-2-(2-Methoxy-phenyl)-thiazolidine-4-carboxylic acid hexadecylamide] | 4800 | 3.2 | –
CCCCCCCCCCCCCCCCNC(=O)[C@@H]1CSC(c2cccc(OC)c2)N1 (mixture of isomers) [Compound 3da, (2RS,4R)-2-(3-Methoxy-phenyl)-thiazolidine-4-carboxylic acid hexadecylamide] | 700 | 2 | –
CCCCCCCCCCCCCCCCNC(=O)[C@@H]1CSC(c2ccc(OC)cc2)N1 (mixture of isomers) [Compound 3ea, (2RS,4R)-2-(4-Methoxy-phenyl)-thiazolidine-4-carboxylic acid hexadecylamide] | 1600 | 1.6 | –
CCCCCCCCCCCCCCCCNC(=O)[C@@H]1CSC(c2ccc(N(C)C)cc2)N1 (mixture of isomers) [Compound 3fa, (2RS,4R)-2-(4-Dimethylamino-phenyl)-thiazolidine-4-carboxylic acid hexadecylamide] | 2800 | – | –
CCCCCCCCCCCCCCCCNC(=O)[C@@H]1CSC(c2ccccc2NC(C)=O)N1 (mixture of isomers) [Compound 3ga, (2RS,4R)-2-(2-Acetylamino-phenyl)-thiazolidine-4-carboxylic acid hexadecylamide] | 3000 | 7.1 | –
CC(=O)Nc1ccc(C2N[C@H](C(=O)NC34CC5CC(CC(C5)C3)C4)CS2)cc1 (mixture of isomers) [Compound 3ib, (2RS,4R)-2-(4-Acetylamino-phenyl)-thiazolidine-4-carboxylic acid adamantan-1-ylamide] | – | 120 | –
CC(=O)Nc1ccc(C2N[C@H](C(=O)NC3C4CC5CC(C4)CC3C5)CS2)cc1 (mixture of isomers) [Compound 3ic, (2RS,4R)-2-(4-Acetylamino-phenyl)-thiazolidine-4-carboxylic acid adamantan-2-ylamide] | – | 79.5 | –
CC(=O)Nc1ccc(C2N[C@H](C(=O)Nc3ccc(-c4ccccc4)cc3)CS2)cc1 (mixture of isomers) [Compound 3if, (2RS,4R)-2-(4-Acetylamino-phenyl)-thiazolidine-4-carboxylic acid biphenyl-4-ylamide] | – | 5.3 | –
CCCCCCCCC#CCCCCCCCCCNC(=O)[C@@H]1CSC(c2ccc(NC(C)=O)cc2)N1 (mixture of isomers) [Compound 3ii, (2RS,4R)-2-(4-Acetylamino-phenyl)-thiazolidine-4-carboxylic acid nonadec-10-ynylamide] | 1700 | – | –
CCCCCCCCCCCCCCCCNC(=O)[C@@H]1CSC(c2ccccc2)N1 (mixture of isomers) [Compound 3ja, (2RS,4R)-2-Phenyl-thiazolidine-4-carboxylic acid hexadecylamide] | – | – | IC50 [1, 9]: 0.7 to 2.1 µM
CCCCCCCCC/C=C\CCCCCCCNC(=O)[C@@H]1CSC(c2ccccc2)N1 (mixture of isomers) [Compound 3jb, (2RS,4R)-2-Phenyl-thiazolidine-4-carboxylic acid (Z)-octadec-8-enylamide] | 1700 | 4.4 | –
CCCCCCCCC/C=C/CCCCCCCNC(=O)[C@@H]1CSC(c2ccccc2)N1 (mixture of isomers) [Compound 3jc, (2RS,4R)-2-Phenyl-thiazolidine-4-carboxylic acid (E)-octadec-8-enylamide] | – | 5.9 | IC50 ([4]; Homo sapiens, WM164, 48 h): 2400 ± 200 nM
CCCCCCCCCCCCCCCCOC(=O)[C@@H]1CSC(c2ccc(NC(C)=O)cc2)N1 (mixture of isomers) [Compound 5, (2RS,4R)-2-(4-Acetylamino-phenyl)-thiazolidine-4-carboxylic acid hexadecyl ester] | – | 29.5 | –
CCCCCCCCCCCCCCCCNC[C@@H]1CSC(c2ccccc2)N1 (mixture of isomers) [Compound 8a, (2RS,4R)-Hexadecyl-(2-phenyl-thiazolidin-4-ylmethyl)-amine hydrochloride] | – | 7.5 | –
CCCCCCCCCCCCCCCCNC(=O)[C@@H]1CSC(c2ccc(NS(C)(=O)=O)cc2)N1 (mixture of isomers) [Compound 15a, (2RS,4R)-2-(4-Methanesulfonylaminophenyl)-thiazolidine-4-carboxylic acid hexadecylamide] | – | 60.9 | IC50 [1, 9]: 5.7 to 114 µM
[NH2][Pt]([NH2])([Cl])[Cl] [CDDP, cisplatin, reference compound] | – | – | IC50 [5]: > 100 µM; IC50 [6, 10]: > 100 µM; IC50 [4, 10]: > 100000 nM; IC50 [7]: > 100 µM; Antiproliferative activity on melanoma cell lines, in words ([1]; reference compounds, in vitro): resistant
CCCCCCCCC/C=C\CCCCCCCNC(=O)[C@@H]1CSC(c2cc(OC)c(OC)c(OC)c2)N1 (stereo partly drawn) [Compound 3ab, (2RS,4R)-2-(3,4,5-Trimethoxy-phenyl)-thiazolidine-4-carboxylic acid octadec-8-cis-enylamide] | 1000 | 2.8 | –
CCCCCCCCC/C=C/CCCCCCCNC(=O)[C@@H]1CSC(c2cc(OC)c(OC)c(OC)c2)N1 (stereo partly drawn) [Compound 3ac, (2RS,4R)-2-(3,4,5-Trimethoxy-phenyl)-thiazolidine-4-carboxylic acid octadec-8-trans-enylamide] | 800 | 2 | –
CC(=O)Nc1ccc(C2N[C@H](C(=O)Nc3ccc4cc5ccccc5cc4c3)CS2)cc1 (some centres unmarked) [Compound 3ie] | 1000 | 3.4 | –
CCCCCCCCCCCCCCCCNC(=O)[C@@H](N)CSC [Compound 16a, (2R)-2-Amino-N-hexadecyl-3-methylsulfanyl-propion-amide] | – | – | IC50 [1, 9]: 12.9 to 14.4 µM
CCCCCCCCCCCCCCCCNC(=O)[C@@H](N)CSCc1ccccc1 [Compound 16c, (2R)-2-Amino-3-benzylsulfanyl-N-hexadecyl-propionamide] | – | – | IC50 [1, 9]: 12.8 to 15.1 µM
CCCCCCCCCCCCCCCCNC(=O)CNCc1ccc(NC(C)=O)cc1 [Compound 16d, 2-(4-Acetylamino-benzylamino)-N-hexadecyl-acetamide] | – | – | IC50 [1, 9]: 10.2 to 11.9 µM
CNC(=O)c1cc(Oc2ccc(NC(=O)Nc3ccc(Cl)c(C(F)(F)F)c3)cc2)ccn1 [Sorafenib, reference compound] | – | – | IC50 ([6]; Homo sapiens, A-375, 48 h): 5.4 ± 0.5 µM

The next lines start with results.

IC50 [2] [nM] | Compound | IC50 [1, 8] [µM] | further results
1800 | CCCCCCCCCCCCCCCCNC(=O)[C@@H]1CSC(c2ccc(N)cc2)N1 (mixture of isomers) [Compound 13b, (2RS,4R)-2-(4-Amino-phenyl)-thiazolidine-4-carboxylic acid hexadecylamide] | – | –
2000 | CCCCCCCCCCCCCCCCNC(=O)[C@@H]1CSC(c2ccc(NC(N)=O)cc2)N1 (mixture of isomers) [Compound 15c, (2RS,4R)-2-(4-Ureido-phenyl)-thiazolidine-4-carboxylic acid hexadecylamide] | 3.9 | –
1000 | CCCCCCCCCCCCCCCCNC(=O)[C@@H]1CSC(c2ccc(NC(=O)CCl)cc2)N1 (stereo partly drawn) [Compound 15b, (2RS,4R)-2-[4-(2-Chloro-acetylamino)-phenyl]-thiazoli-dine-4-carboxylic acid hexadecylamide] | 39.8 | IC50 [1, 9]: 5.7 to 114 µM
